Source: ChEMBL document CHEMBL4145488, “Structure-based development of an osteoprotegerin-like glycopeptide that blocks RANKL/RANK interactions and reduces ovariectomy-induced bone loss in mice” (Eur J Med Chem, 2018)
Blank lines part the entries; values can stand above or below the compound they belong to. Active and inactive are the calls of the source. No cut-off for these calls is given here. Where a SMILES comes first, the peptide text is derived from it. Bridges are numbered along the chain shown (N, C = ends). Triazole bridges read from a SMILES are 1,4-linked. [ ]: non-standard residue; d: D form. The star is where a group is joined. NH(β-GlcNAc) = CC(=O)N[C@@H]1[C@@H](O)[C@H](O)[C@@H](CO)O[C@H]1N*; Dap(N3) = [N-]=[N+]=NC[C@H](N)C(=O)O; Sec = N[C@@H](C[SeH])C(=O)O; Pra = C#CC[C@H](N)C(=O)O

What was measured:
[1] = test system: BMMC; assay: Inhibition of RANKL/mCSF-induced osteoclast differentiation in C57BL/6 mouse BMMC assessed as reduction in TRAP-positive multinucleated cells at 30 uM by microscopic method relative to control; type: functional; settings: C57BL/6, BMMC
[2] = test system: BMMC; assay: Cytotoxicity against C57BL/6 mouse BMMC up to 100 uM after 48 hrs by CCK8 assay; type: cell-based
Procedure, shortened: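 BMMCs seeded at 1×10^5/mL and grown 24 h, then exposed to peptide at 0, 12.5, 25.0, 50.0 or 100.0 µM for 48 h. CCK-8 solution added for 2 h and absorbance read at 450 nm.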

[3] = test system: BMMC; assay: Inhibition of RANKL/mCSF-induced osteoclast differentiation in C57BL/6 mouse BMMC assessed as reduction in TRAP-positive multinucleated cells by microscopic method; type: functional, cell-based; settings: for IC50: C57BL/6, BMMC
[4] = biological target: T1, Tumor necrosis factor ligand superfamily member 11 (Homo sapiens) (UniProt O14788); assay: (§1) Binding affinity to recombinant human sRANKL expressed in Escherichia coli by SPR assay
T1 sequence (whole entry): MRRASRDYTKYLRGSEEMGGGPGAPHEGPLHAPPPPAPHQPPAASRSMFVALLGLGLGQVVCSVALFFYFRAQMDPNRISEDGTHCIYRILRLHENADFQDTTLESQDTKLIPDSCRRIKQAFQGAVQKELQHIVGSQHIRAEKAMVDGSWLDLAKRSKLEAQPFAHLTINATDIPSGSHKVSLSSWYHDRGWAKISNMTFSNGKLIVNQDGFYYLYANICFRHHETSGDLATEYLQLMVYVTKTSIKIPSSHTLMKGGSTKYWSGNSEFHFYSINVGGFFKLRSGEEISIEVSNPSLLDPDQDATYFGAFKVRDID
Procedure, shortened: (§2)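 SPR at 25 °C with recombinant sRANKL immobilized on a CM5 dextran chip at about 3500 RU. Surfaces regenerated between cycles with Gly-HCl at pH 2.5. kon, koff and Kd taken from kinetic fitting of the sensorgrams.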

[5] = biological target: T2, Tumor necrosis factor ligand superfamily member 11 (Homo sapiens, UniProt O14788); assay: as §1; procedure, shortened: as §2
T2 sequence (O14788 whole entry): T1 sequence (whole entry)

[6] = biological target: T1, Tumor necrosis factor ligand superfamily member 11 (Homo sapiens); assay: Binding affinity to recombinant human sRANKL expressed in Escherichia coli assessed as association constant by SPR assay; procedure, shortened: as §2
[7] = biological target: T1, Tumor necrosis factor ligand superfamily member 11 (Homo sapiens); assay: Binding affinity to recombinant human sRANKL expressed in Escherichia coli assessed as dissociation constant by SPR assay; procedure, shortened: as §2
[8] = biological target: Tumor necrosis factor ligand superfamily member 11/11A (Mus musculus) (UniProt O35235+O35305); assay: Inhibition of RANKL/RANK protein-protein interaction in mouse RAW264.7 cells assessed as reduction in RANKL-stimulated NF-kB signaling pathway activation by measuring decrease in IkBalpha phosphorylation after 2 hrs by immunoblot assay; type: cell-based
Chain of Tumor necrosis factor ligand superfamily member 11/11A (Mus musculus) (O35235 139-316 limits assumed): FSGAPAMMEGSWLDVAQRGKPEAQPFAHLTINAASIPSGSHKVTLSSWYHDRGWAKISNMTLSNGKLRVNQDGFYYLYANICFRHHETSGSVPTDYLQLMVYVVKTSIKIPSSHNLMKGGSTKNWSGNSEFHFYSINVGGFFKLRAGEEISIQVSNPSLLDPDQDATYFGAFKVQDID
Chain of Tumor necrosis factor ligand superfamily member 11/11A (Mus musculus) (O35305 31-625 partner limits assumed): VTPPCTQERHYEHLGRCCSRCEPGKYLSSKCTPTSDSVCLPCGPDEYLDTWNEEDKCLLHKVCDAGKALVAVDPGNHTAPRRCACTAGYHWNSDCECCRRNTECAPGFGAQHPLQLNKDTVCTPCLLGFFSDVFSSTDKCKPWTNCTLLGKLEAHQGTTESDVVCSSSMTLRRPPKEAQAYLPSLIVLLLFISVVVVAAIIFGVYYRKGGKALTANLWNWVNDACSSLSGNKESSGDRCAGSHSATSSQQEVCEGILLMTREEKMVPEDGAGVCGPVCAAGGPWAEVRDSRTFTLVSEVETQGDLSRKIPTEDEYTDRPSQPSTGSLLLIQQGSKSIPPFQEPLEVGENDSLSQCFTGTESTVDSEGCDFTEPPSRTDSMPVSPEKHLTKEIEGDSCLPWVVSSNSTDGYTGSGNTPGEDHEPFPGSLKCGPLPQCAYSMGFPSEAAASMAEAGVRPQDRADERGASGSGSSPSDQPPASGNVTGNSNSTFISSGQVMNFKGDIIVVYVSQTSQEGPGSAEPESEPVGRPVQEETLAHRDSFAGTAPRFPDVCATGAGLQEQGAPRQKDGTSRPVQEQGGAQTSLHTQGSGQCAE
Procedure, shortened: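 RAW264.7 cells (1×10^5/well) cultured 12 h, pretreated with or without peptide for 2 h, then stimulated with 300 ng/mL sRANKL for the indicated periods. Lysates (20 µg) run on SDS-PAGE and blotted for phospho-IκBα, IκBα and ERK2; ECL detection.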

[9] = Drug metabolism assessed as alpha-chymotrypsin (unknown origin)-mediated compound degradation by measuring parent compound remaining after 8 hrs by HPLC analysis; type: ADME; settings: human, read-out: Stability
Procedure, shortened: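 Peptide exposed to α-chymotrypsin; percent residual peptide tracked by HPLC. Mean ± SEM of duplicate independent experiments.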

[10] = test system: Mus musculus; assay: Inhibition of ovariectomy-induced trabecular bone loss in C57BL/6 mouse distal femur bone at 20 mg/kg/day, ip after 6 weeks by H and E staining based microscopic method; type: functional, organism-based
Procedure, shortened: (§3)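 Female C57BL/6 mice, 6 weeks old, ovariectomized, six per group; 20.0 mg/kg i.p. daily in saline, or saline, for 6 weeks. Femurs fixed in 4 % paraformaldehyde for 4 days and decalcified in 10% EDTA for 2 weeks. 4 µm paraffin sections of the metaphysis stained with H&E (trabecular area) or TRAP (osteoclasts counted).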

[11] = test system: Mus musculus; assay: Inhibition of ovariectomy-induced trabecular bone loss in C57BL/6 mouse assessed as reduction in TRAP-positive multinucleated cells in distal femur bone at 20 mg/kg/day, ip after 6 weeks by microscopic method; type: functional, organism-based; procedure, shortened: as §3
[12] = test system: Mus musculus; assay: Inhibition of ovariectomy-induced trabecular bone loss in C57BL/6 mouse distal femur bone assessed as increase in bone volume expressed per unit total volume at 20 mg/kg/day, ip after 6 weeks by micro-CT analysis; type: functional, organism-based
Procedure, shortened: (§4)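 Female C57BL/6 mice, 6 weeks old, ovariectomized, six per group; 20.0 mg/kg i.p. daily in saline, or saline vehicle, for 6 weeks. Femurs then scanned by micro-CT for BMD, Tb.N and BS/TV, with 2D/3D reconstruction.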

[13] = test system: Mus musculus; assay: Inhibition of ovariectomy-induced trabecular bone loss in C57BL/6 mouse distal femur bone assessed as increase in bone surface area expressed per unit total volume at 20 mg/kg/day, ip after 6 weeks by micro-CT analysis; type: functional, organism-based; procedure, shortened: as §4
[14] = test system: Mus musculus; assay: Inhibition of ovariectomy-induced trabecular bone loss in C57BL/6 mouse distal femur bone assessed as increase in trabecular number at 20 mg/kg/day, ip after 6 weeks by micro-CT analysis; type: functional, organism-based; procedure, shortened: as §4
[15] = test system: Mus musculus; assay: Inhibition of ovariectomy-induced trabecular bone loss in C57BL/6 mouse distal femur bone assessed as increase in bone mineral density at 20 mg/kg/day, ip after 6 weeks by micro-CT analysis; type: functional, organism-based; procedure, shortened: as §4
[16] = test system: Mus musculus; assay: Inhibition of osteoclastogenesis in ovariectomized C57BL/6 mouse assessed as decrease in serum IL-6 level at 20 mg/kg/day, ip after 6 weeks by ELISA; type: functional, organism-based
Procedure, shortened: (§5)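 Female C57BL/6 mice, 6 weeks old, ovariectomized; six per group (sham, OVX with saline, OVX with peptide). Peptide given at 20.0 mg/kg i.p. daily in saline for 6 weeks. Blood centrifuged and serum stored at -80 °C; IL-6, TRAcp5B, CTX-1 and TNF-α measured by ELISA kits.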

[17] = test system: Mus musculus; assay: Inhibition of osteoclastogenesis in ovariectomized C57BL/6 mouse assessed as decrease in serum TNFalpha level at 20 mg/kg/day, ip after 6 weeks by ELISA; type: functional, organism-based; procedure, shortened: as §5
[18] = test system: Mus musculus; assay: Inhibition of osteoclastogenesis in ovariectomized C57BL/6 mouse assessed as decrease in serum CTX-1 level at 20 mg/kg/day, ip after 6 weeks by ELISA; type: functional, organism-based; procedure, shortened: as §5
[19] = test system: Mus musculus; assay: Inhibition of osteoclastogenesis in ovariectomized C57BL/6 mouse assessed as decrease in serum TRAcp5B level at 20 mg/kg/day, ip after 6 weeks by ELISA; type: functional, organism-based; procedure, shortened: as §5

Compound: CC[C@H](C)[C@@H]1NC(=O)[C@H](CCC(=O)O)NC(=O)[C@H](CC(C)C)NC(=O)[C@H](Cc2ccc(O)cc2)NC(=O)[C@H](CCCNC(=N)N)NC(=O)CNC(=O)[C@H](CCC(=O)O)NC(=O)[C@H](CCCCN)NC(=O)[C@@H](NC(C)=O)C[Se][Se]C[C@@H](C(=O)N[C@@H](CC(C)C)C(N)=O)NC(=O)[C@H](Cc2ccccc2)NC(=O)[C@H](CCC(=O)O)NC1=O (Ac-[Sec]KEGRYLEIEF[Sec]L-NH2; diselenide 1-12)
inhibition at 30 µM [1]: 40.6%
Activity [2]: Non-Toxic

IC50 [3]: 28.5 µM
remaining at 8 h [9]: > 60.7%
Compound: CC[C@H](C)[C@@H]1NC(=O)[C@H](CCC(=O)O)NC(=O)[C@H](CC(C)C)NC(=O)[C@H](Cc2ccc(O)cc2)NC(=O)[C@H](CCCNC(=N)N)NC(=O)CNC(=O)[C@H](CCC(=O)O)NC(=O)[C@H](CCCCN)NC(=O)[C@@H](NC(=O)[C@H](CC(=O)N[C@@H]2O[C@H](CO)[C@@H](O)[C@H](O)[C@H]2NC(C)=O)NC(C)=O)CSSC[C@@H](C(=O)N[C@@H](CC(C)C)C(N)=O)NC(=O)[C@H](Cc2ccccc2)NC(=O)[C@H](CCC(=O)O)NC1=O (Ac-D(NH(β-GlcNAc))CKEGRYLEIEFCL-NH2; disulfide 2-13)
inhibition at 30 µM [1]: 58.2%
inhibition [3]: Dose-dependent effect
Activity [2]: Non-Toxic
Activity [4]: Dose-dependent effect
Kd [5]: 4.54 µM
Kapp [6]: 609 M⁻¹ s⁻¹
Kapp [7]: 0.0027 s⁻¹
inhibition [8]: Active
inhibition [10]: Active
inhibition [11]: Active
inhibition [12]: Active
inhibition [13]: Active
inhibition [14]: Active
inhibition [15]: Active
inhibition [16]: Active
inhibition [17]: Active
inhibition [18]: Active
inhibition [19]: Active

IC50 [3]: 25.3 µM
Compound: CC[C@H](C)[C@H](NC(=O)[C@H](CC(C)C)NC(=O)[C@H](Cc1ccc(O)cc1)NC(=O)[C@@H]1CSSC[C@H](NC(=O)[C@@H](N)Cc2ccc(O)cc2)C(=O)N[C@@H](CCC(=O)O)C(=O)N[C@@H]([C@@H](C)CC)C(=O)N[C@@H](CCC(=O)O)C(=O)N[C@@H](Cc2ccccc2)C(=O)N1)C(=O)N[C@@H](CCCNC(=N)N)C(=O)O (H-YCEIEFCYLIR-OH; disulfide 2-7)
inhibition at 30 µM [1]: 55.6%
Kd [5]: 2.75 µM
Kapp [6]: 496 M⁻¹ s⁻¹
Kapp [7]: 0.0013 s⁻¹

remaining at 8 h [9]: 38.5%
Compound: CC[C@H](C)[C@@H]1NC(=O)[C@H](CCC(=O)O)NC(=O)[C@H](CC(C)C)NC(=O)[C@H](Cc2ccc(O)cc2)NC(=O)[C@H](CCCNC(=N)N)NC(=O)CNC(=O)[C@H](CCC(=O)O)NC(=O)[C@H](CCCCN)NC(=O)[C@@H](NC(C)=O)CSSC[C@@H](C(=O)N[C@@H](CC(C)C)C(N)=O)NC(=O)[C@H](Cc2ccccc2)NC(=O)[C@H](CCC(=O)O)NC1=O (Ac-CKEGRYLEIEFCL-NH2; disulfide 1-12)
inhibition at 30 µM [1]: 24.4%
Activity [2]: Non-Toxic
Kd [5]: 30.9 µM
Kapp [6]: 212 M⁻¹ s⁻¹
Kapp [7]: 0.0065 s⁻¹

Compound: CC[C@H](C)[C@@H]1NC(=O)[C@H](CCC(=O)O)NC(=O)[C@H](CC(C)C)NC(=O)[C@H](Cc2ccc(O)cc2)NC(=O)[C@H](CCCNC(=N)N)NC(=O)CNC(=O)[C@H](CCC(=O)O)NC(=O)[C@H](CCCCN)NC(=O)[C@@H](NC(C)=O)Cc2cn(nn2)C[C@@H](C(=O)N[C@@H](CC(C)C)C(N)=O)NC(=O)[C@H](Cc2ccccc2)NC(=O)[C@H](CCC(=O)O)NC1=O (Ac-[Pra]KEGRYLEIEF[Dap(N3)]L-NH2; triazole 1-12)
inhibition at 30 µM [1]: 42.1%
Activity [2]: Non-Toxic
